Source: ChEMBL document CHEMBL1148485, “Synthesis and biological evaluation of new selective cytotoxic cyclolignans derived from podophyllotoxin” (J Med Chem, 2004)

Assays:
[1] = test system: HeLa; test: Effect on cell cycle evaluated as proportion of cells in G0/G1 phase of the cell cycle at 10E-6 M for 24 hr in HeLa cells; assay type: functional, Homo sapiens
How it was run: (§1)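 HeLa cells were grown in DMEM with 10% heat-inactivated FCS and 2 mM L-glutamine at 37 °C in 5% CO2. They were exposed to 10^-6 to 10^-8 M for 24, 48 or 72 h. Then (3-5)×10^5 cells were fixed overnight in 70% ethanol at 4 °C, PBS-washed, and given 1 mg/mL RNase A plus 20 µg/mL propidium iodide for 1 h at room temperature. DNA content was read by flow cytometry. Sub-G1 (hypodiploid) % counted as apoptotic. Untreated controls were run in parallel. Representative of three independent experiments.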

[2] = test system: HeLa; test: Effect on cell cycle evaluated as proportion of cells in G0/G1 phase of the cell cycle at 10E-6 M for 48 hr in HeLa cells; assay type: functional, Homo sapiens; how it was run: as §1
[3] = test system: HeLa; test: Effect on cell cycle evaluated as proportion of cells in G0/G1 phase of the cell cycle at 10E-6 M for 72 hr in HeLa cells; assay type: functional, Homo sapiens; how it was run: as §1
[4] = test system: HeLa; test: Effect on cell cycle evaluated as proportion of cells in G0/G1 phase of the cell cycle at 10E-7 M for 24 hr in HeLa cells; assay type: functional, Homo sapiens; how it was run: as §1
[5] = test system: HeLa; test: Effect on cell cycle evaluated as proportion of cells in G0/G1 phase of the cell cycle at 10E-7 M for 48 hr in HeLa cells; assay type: functional, Homo sapiens; how it was run: as §1
[6] = test system: HeLa; test: Effect on cell cycle evaluated as proportion of cells in G0/G1 phase of the cell cycle at 10E-7 M for 72 hr in HeLa cells; assay type: functional, Homo sapiens; how it was run: as §1
[7] = test system: HeLa; test: Effect on cell cycle evaluated as proportion of cells in G0/G1 phase of the cell cycle at 10E-8 M for 24 hr in HeLa cells; assay type: functional, Homo sapiens; how it was run: as §1
[8] = test system: HeLa; test: Effect on cell cycle evaluated as proportion of cells in G0/G1 phase of the cell cycle at 10E-8 M for 48 hr in HeLa cells; assay type: functional, Homo sapiens; how it was run: as §1
[9] = test system: HeLa; test: Effect on cell cycle evaluated as proportion of cells in G0/G1 phase of the cell cycle at 10E-8 M for 72 hr in HeLa cells; assay type: functional, Homo sapiens; how it was run: as §1
[10] = test system: HeLa; test: Effect on cell cycle evaluated as proportion of cells in G2/M phase of the cell cycle at 10E-6 M for 48 hr in HeLa cells; assay type: functional, Homo sapiens; how it was run: as §1
[11] = test system: HeLa; test: Effect on cell cycle evaluated as proportion of cells in G2/M phase of the cell cycle at 10E-6 M for 72 hr in HeLa cells; assay type: functional, Homo sapiens; how it was run: as §1
[12] = test system: HeLa; test: Effect on cell cycle evaluated as proportion of cells in S phase of the cell cycle at 10E-8 M for 24 hr in HeLa cells; assay type: functional, Homo sapiens; how it was run: as §1
[13] = test system: HeLa; test: Effect on cell cycle evaluated as proportion of cells in S phase of the cell cycle at 10E-8 M for 48 hr in HeLa cells; assay type: functional, Homo sapiens; how it was run: as §1
[14] = test system: HeLa; test: Effect on cell cycle evaluated as proportion of cells in S phase of the cell cycle at 10E-8 M for 72 hr in HeLa cells; assay type: functional, Homo sapiens; how it was run: as §1
[15] = test system: HeLa; test: Effect on cell cycle evaluated as proportion of cells in S phase of the cell cycleG2/M at 10E-8 M for 72 hr in HeLa cells; assay type: functional, Homo sapiens; how it was run: as §1
[16] = test system: HeLa; test: Effect on cell cycle evaluated as proportion of cells in sub-G1 (apoptic cells) phase of the cell cycle at 10E-6 M for 72 hr in HeLa cells; assay type: functional, Homo sapiens; how it was run: as §1
[17] = test system: HeLa; test: Effect on cell cycle evaluated as proportion of cells in sub-G1 (apoptic cells) phase of the cell cycle at 10E-7 M for 72 hr in HeLa cells; assay type: functional, Homo sapiens; how it was run: as §1
[18] = test system: HeLa; test: Effect on cell cycle evaluated as proportion of cells in sub-G1 phase (apoptic cells )of the cell cycle at 10E-8 M for 24 hr in HeLa cells; assay type: functional, Homo sapiens; how it was run: as §1
[19] = test system: HeLa; test: Effect on cell cycle evaluated as proportion of cells in sub-G1 phase (apoptic cells) of the cell cycle at 10E-6 M for 24 hr in HeLa cells; assay type: functional, Homo sapiens; how it was run: as §1
[20] = test system: HeLa; test: Effect on cell cycle evaluated as proportion of cells in sub-G1 phase (apoptic cells) of the cell cycle at 10E-7 M for 24 hr in HeLa cells; assay type: functional, Homo sapiens; how it was run: as §1
[21] = test system: HeLa; test: Effect on cell cycle evaluated as proportion of cells in sub-G1 phase (apoptic cells)of the cell cycle at 10E-8 M for 48 hr in HeLa cells; assay type: functional, Homo sapiens; how it was run: as §1
[22] = test system: HeLa; test: Effect on cell cycle evaluated as proportion of cells in sub-G1 phase of the cell cycle at 10E-7 M for 48 hr in HeLa cells; assay type: functional, Homo sapiens; how it was run: as §1
[23] = test system: HT-29; test: In vitro cytotoxicity against HT-29 (human colon carcinoma) cell line.; assay type: functional, cell-based; settings: Homo sapiens, HT-29
[24] = test system: HeLa; test: Effect on cell cycle evaluated as proportion of cells in G2/M phase of the cell cycle at 10E-7 M for 72 hr in HeLa cells; assay type: functional, Homo sapiens; how it was run: as §1
[25] = test system: HeLa; test: Effect on cell cycle evaluated as proportion of cells in G2/M phase of the cell cycle at 10E-8 M for 24 hr in HeLa cells; assay type: functional, Homo sapiens; how it was run: as §1
[26] = test system: HeLa; test: Effect on cell cycle evaluated as proportion of cells in G2/M phase of the cell cycle at 10E-8 M for 48 hr in HeLa cells; assay type: functional, Homo sapiens; how it was run: as §1
[27] = test system: HeLa; test: Effect on cell cycle evaluated as proportion of cells in S phase of the cell cycle at 10E-6 M for 24 hr in HeLa cells; assay type: functional, Homo sapiens; how it was run: as §1
[28] = test system: HeLa; test: Effect on cell cycle evaluated as proportion of cells in S phase of the cell cycle at 10E-6 M for 48 hr in HeLa cells; assay type: functional, Homo sapiens; how it was run: as §1
[29] = test system: HeLa; test: Effect on cell cycle evaluated as proportion of cells in S phase of the cell cycle at 10E-6 M for 72 hr in HeLa cells; assay type: functional, Homo sapiens; how it was run: as §1
[30] = test system: HeLa; test: Effect on cell cycle evaluated as proportion of cells in S phase of the cell cycle at 10E-7 M for 24 hr in HeLa cells; assay type: functional, Homo sapiens; how it was run: as §1
[31] = test system: HeLa; test: Effect on cell cycle evaluated as proportion of cells in S phase of the cell cycle at 10E-7 M for 48 hr in HeLa cells; assay type: functional, Homo sapiens; how it was run: as §1
[32] = test system: HeLa; test: Effect on cell cycle evaluated as proportion of cells in S phase of the cell cycle at 10E-7 M for 72 hr in HeLa cells; assay type: functional, Homo sapiens; how it was run: as §1
[33] = test system: HeLa; test: Effect on cell cycle evaluated as proportion of cells in G2/M phase of the cell cycle at 10E-7 M for 24 hr in HeLa cells; assay type: functional, Homo sapiens; how it was run: as §1
[34] = test system: HeLa; test: Effect on cell cycle evaluated as proportion of cells in G2/M phase of the cell cycle at 10E-7 M for 48 hr in HeLa cells; assay type: functional, Homo sapiens; how it was run: as §1
[35] = test system: HeLa; test: Effect on cell cycle evaluated as proportion of cells in sub-G1 phase(apoptic cells) of the cell cycle at 10E-8 M for 72 hr in HeLa cells; assay type: functional, Homo sapiens; how it was run: as §1
[36] = test system: HeLa; test: Effect on cell cycle evaluated as proportion of cells in sub-G1 (apoptic cells) phase of the cell cycle at 10E-6 M for 48 hr in HeLa cells; assay type: functional, Homo sapiens; how it was run: as §1
[37] = Selectivity index is the ratio of IC50 of P-388 cell line to that of HT-29; assay type: functional
[38] = test system: HeLa; test: Effect on cell cycle evaluated as proportion of cells in G2/M phase of the cell cycle at 10E-6 M for 24 hr in HeLa cells; assay type: functional, Homo sapiens; how it was run: as §1

SMILES: COc1cc([C@@H]2c3cc4c(cc3[C@H](O)[C@H]3COC(=O)[C@H]23)OCO4)cc(OC)c1OC [PODOFILOX]
- Activity [1]: 2.2%
- Activity [2]: 9.7%
- Activity [3]: 7.1%
- Activity [4]: 2.2%
- Activity [5]: 11%
- Activity [6]: 9.2%
- Activity [7]: 22.6%
- Activity [8]: 16.1%
- Activity [9]: 13.9%
- Activity [10]: 18%
- Activity [11]: 0.2%
- Activity [12]: 4.3%
- Activity [13]: 9.7%
- Activity [14]: 4.1%
- Activity [15]: 0.2%
- Activity [16]: 89.3%
- Activity [17]: 88.1%
- Activity [18]: 1.4%
- Activity [19]: 1.5%
- Activity [20]: 1.6%
- Activity [21]: 68.4%
- Activity [22]: 59%
- IC50 [23]: 0.024 µM
- Activity [24]: 0.2%
- Activity [25]: 71.7%
- Activity [26]: 5.8%
- Activity [27]: 4.2%
- Activity [28]: 10%
- Activity [29]: 3.4%
- Activity [30]: 4.5%
- Activity [31]: 10.5%
- Activity [32]: 2.5%
- Activity [33]: 91.7%
- Activity [34]: 19.5%
- Activity [35]: 81.8%
- Activity [36]: 62.3%
- Selectivity index [37]: 0.5
- Activity [38]: 92.1%
